pIC50: −log10 of the molar value. Activity calls are given as the source filed them. The calls are words filed in the database; no cut-off is given here.
Experiments:
[1] = (§1) Induction of intracellular reactive oxygen species generation in human MDA-MB-231 cells assessed as proportion of FL1-H negative cells at 2 uM measured after 24 hrs by DCFH-DA staining based flow cytometry analysis (reference value: 52.2%); assay type: functional, MDA-MB-23
[2] = Antiproliferative activity against human MDA-MB-231 cells assessed as inhibition of cell proliferation rate at 4 uM measured after 48 hrs by MTT assay; assay type: functional; details: MDA-MB-23
Outline: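 MDA-MB-231 cells in DMEM with 10% FBS, ~5,000 cells/well, 24 h attachment, then compound for 48 h at 37°C, 5% CO2. MTT 0.5 mg/ml final for 4 h, DMSO solubilization, absorbance 570 nm; inhibition relative to untreated cells; experiments done three times.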

MDA-MB-231 [3] = test: Induction of apoptosis in human MDA-MB-231 cells assessed as necrotic cell at 1 uM after 24 hrs by Annexin V/propidium iodide staining based flow cytometric analysis (reference value: 0.019%); assay type: functional
Outline: (§2)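 MDA-MB-231 cells (2×10^5/well) attached 24 h, then treated 24 h with 1, 1.5, 2 or 3 µM, DMSO as control. Cells harvested, PBS-washed, resuspended in binding buffer, stained with Annexin V and PI for 30 min at 37°C in the dark, and analysed by flow cytometry for quadrant percentages; three experiments.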

MDA-MB-231 [4] = test: Induction of apoptosis in human MDA-MB-231 cells assessed as early apoptotic cells at 2 uM after 24 hrs by Annexin V/propidium iodide based flow cytometric analysis (reference value: 0.94%); assay type: functional; outline: as §2
MDA-MB-231 [5] = test: Induction of apoptosis in human MDA-MB-231 cells after 24 hrs by Hoechst33342 staining based fluorescence inverted microscopic analysis; assay type: functional, cell-based; details: dose 0.5-1.5 µM
Outline: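 MDA-MB-231 cells (5×10^4/well) attached 24 h, then treated 24 h with 0.5, 1 or 1.5 µM (DMSO vehicle control). Stained with Hoechst 33342 at 10 µg/ml for 5 min at 37°C in the dark, washed with PBS, and examined by inverted fluorescence microscopy for apoptotic nuclear morphology.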

MDA-MB-231 [6] = test: Inhibition of colony formation in human MDA-MB-231 cells at 0.25 uM incubated for 24 hrs followed by culturing in fresh medium for 10 days by crystal violet staining based assay; assay type: functional, cell-based
Outline: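 MDA-MB-231 seeded at 1.5×10^3 cells/well, 24 h attachment, then 24 h exposure to compound (0.25, 0.5, 1 µM) or DMSO; fresh medium for a further 10 days. Fixed in 4% paraformaldehyde 0.5 h at 4°C, crystal violet stained, dye dissolved in DMSO and absorbance read at 590 nm; performed three times.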

MDA-MB-231 [7] = test: Induction of apoptosis in human MDA-MB-231 cells assessed as late apoptotic cells at 2 uM after 24 hrs by Annexin V/propidium iodide based flow cytometric analysis (reference value: 0.038%); assay type: functional; outline: as §2
MDA-MB-231 [8] = test: Induction of cell cycle arrest in human MDA-MB-231 cells assessed as accumulation at S phase at 2 uM measured after 24 hrs by propidium iodide staining based flow cytometric method (reference value: 36.25%); assay type: functional
MDA-MB-231 [9] = test: Induction of apoptosis in human MDA-MB-231 cells assessed as increase in cleaved caspase-3 protein expression incubated for 8 hrs by Western blot analysis; assay type: functional, cell-based; details: dose 1.5-6 µM
Outline: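 MDA-MB-231 cells (8×10^5 per 60 mm dish) attached 24 h, then exposed 8 h to 1.5, 3 or 6 µM, DMSO as control. Lysates quantified by BCA; 30 µg protein run on 4–20% SDS-PAGE, transferred to PVDF, probed for Bcl-2, Bax, Bad, cleaved caspase-9, cleaved caspase-3 and PARP, with ECL detection. Densitometric relative levels; three experiments.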

MDA-MB-231 [10] = test: Induction of mitochondrial membrane potential depolarization in human MDA-MB-231 cells assessed as proportion of cells with hyperpolarized MMP at 1.5 uM incubated for 18 hrs by JC-1 staining based flow cytometry (reference value: 98.4%); assay type: functional
[11] = as §1, with “uM pretreated with ROS scavenger, NAC for 2 hrs prior to incubation with compound and” for “uM”; assay type: functional, MDA-MB-23
MDA-MB-231 [12] = test: Induction of apoptosis in human MDA-MB-231 cells assessed as late apoptotic cells at 3 uM after 24 hrs by Annexin V/propidium iodide based flow cytometric analysis (reference value: 0.038%); assay type: functional; outline: as §2
MDA-MB-231 [13] = test: Induction of apoptosis in human MDA-MB-231 cells assessed as necrotic cells at 3 uM after 24 hrs by Annexin V/propidium iodide based flow cytometric analysis (reference value: 0.019%); assay type: functional; outline: as §2
L02 = test: Cytotoxicity against human L02 cells assessed as reduction in cell viability measured after 48 hrs by MTT assay; assay type: cell-based; details: L02, 48 h
Outline: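 Cells seeded at ~5,000/well, grown 24 h to partial monolayer, then exposed 48 h at 37°C, 5% CO2 to 0.5, 1, 2, 4, 10 and 20 µM (DMSO ≤0.1%). MTT final 0.5 mg/ml for 4 h, formazan dissolved in DMSO, A570. Survival expressed as % of untreated control; IC50 from dose-response curves; three independent experiments. MDA-MB-231, MCF-7, HepG2 in DMEM; A549 and LO-2 in RPMI-1640; 10% FBS.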

MDA-MB-231 [14] = test: Induction of apoptosis in human MDA-MB-231 cells assessed as viable cells at 3 uM after 24 hrs by Annexin V/propidium iodide based flow cytometric analysis (reference value: 99%); assay type: functional; details: read-out: Activity; outline: as §2
[15] = Induction of intracellular reactive oxygen species generation in human MDA-MB-231 cells assessed as proportion of FL1-H positive cells at 1 uM measured after 24 hrs by DCFH-DA staining based flow cytometry analysis (reference value: 47.8%); assay type: functional, MDA-MB-23
MDA-MB-231 [16] = test: Induction of cell cycle arrest in human MDA-MB-231 cells assessed as accumulation at G0/G1 phase at 1 uM measured after 24 hrs by propidium iodide staining based flow cytometric method (reference value: 45.71%); assay type: functional
MDA-MB-231 [17] = test: Induction of intracellular reactive oxygen species generation in human MDA-MB-231 cells at 1 uM measured after 24 hrs by DCFH-DA staining based flow cytometry analysis relative to control; assay type: functional
Outline: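 MDA-MB-231 cells at 2×10^5 cells/well, grown 24 h, exposed 24 h to compound (1, 1.5, 2 µM) or DMSO control. Cells then took up DCFH-DA for 30 min at 37°C in the dark, were PBS-washed, resuspended in serum-free medium and analysed by flow cytometry. Relative DCF level vs control; mean ± SD, n = 3.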

MDA-MB-231 [18] = test: Induction of cell cycle arrest in human MDA-MB-231 cells assessed as accumulation at S phase at 1 uM measured after 24 hrs by propidium iodide staining based flow cytometric method (reference value: 36.25%); assay type: functional

Question: Which Activity [1] does the source give for `COc1cc2cc(N)c(=O)oc2cc1OCCCOc1no[n+]([O-])c1S(=O)(=O)c1ccccc1` here?
Answer: Its Activity is 11.2%.

Question: What about the inhibition at 4 µM [2] of the same compound?
Answer: The inhibition at 4 µM was 91.2%.

Question: And the Activity (MDA-MB-231 [3])?
Answer: The Activity was 0.21%.

Question: And the Activity (MDA-MB-231 [4])?
Answer: The Activity was 12.9%.

Question: What about the Activity (MDA-MB-231 [5]) of the same compound?
Answer: Its Activity is “Dose-dependent effect”.

Question: What about the inhibition (MDA-MB-231 [6]) of the same compound?
Answer: The inhibition was “Active”.

Question: And the Activity (MDA-MB-231 [7])?
Answer: Its Activity is 15.8%.

Question: What about the Activity (MDA-MB-231 [8]) of the same compound?
Answer: The Activity was 20.82%.

Question: What about the Activity (MDA-MB-231 [9]) of the same compound?
Answer: The Activity was “Dose-dependent effect”.

Question: What about the Activity (MDA-MB-231 [10]) of the same compound?
Answer: Its Activity is 81.4%.

Question: And the Activity [11]?
Answer: The Activity was 49%.

Question: What about the Activity (MDA-MB-231 [12]) of the same compound?
Answer: The Activity was 20.5%.

Question: What about the Activity (MDA-MB-231 [13]) of the same compound?
Answer: The Activity was 0.31%.

Question: What about the pIC50 (L02) of the same compound?
Answer: The pIC50 was 5.04.

Question: What about the viability at 3 µM (MDA-MB-231 [14]) of the same compound?
Answer: Its viability at 3 µM is 65.6%.

Question: And the Activity [15]?
Answer: Its Activity is 65%.

Question: What about the Activity (MDA-MB-231 [16]) of the same compound?
Answer: Its Activity is 43.06%.

Question: What about the “fold change (FC)” value (MDA-MB-231 [17]) of the same compound?
Answer: Its value is 1.31.

Question: And the Activity (MDA-MB-231 [18])?
Answer: The Activity was 28.05%.
